# Laboratory results taken from ChEMBL document CHEMBL1914308, “N-fused imidazoles as novel anticancer agents that inhibit catalytic activity of topoisomerase IIα and induce apoptosis in G1/S phase” (J Med Chem, 2011).
# Calls of active or inactive are those of the source. No cut-off for these calls is given here.
# Assays:
# HEK293 [1] = experiment: Induction of cell cycle arrest in human HEK293 cells assessed as accumulation at G2/M phase at 25 uM after 48 hrs by propidium iodide staining-based FACS analysis (reference value: 7.5 +/- 1.0%); assay type: functional
# HEK293 [2] = experiment: Induction of apoptosis in human HEK293 cells assessed as increase in caspase 3 expression at 15 to 25 uM after 48 hrs by Western blot analysis; assay type: functional, cell-based
# Method in brief: (§1)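 Whole-cell extracts from HEK 293 cells after 48 h at graded concentrations, Western blotted for caspase-3, Bax, Bcl-XL and PARP (cleaved 86 kDa fragment); β-actin as loading control.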
# HEK293 [3] = experiment: Induction of apoptosis in human HEK293 cells assessed as apoptotic cells at 15 uM after 48 hrs by propidium iodide staining-based FACS analysis (reference value: 4.88 +/- 0.8%); assay type: functional
# HEK293 [4] = experiment: Induction of apoptosis in human HEK293 cells assessed as increase in PARP cleavage product at 15 to 25 uM after 48 hrs by Western blot analysis; assay type: functional, cell-based; method in brief: as §1
# [5] = target: T1, DNA topoisomerase 2-alpha (Homo sapiens, UniProt P11388); experiment: Inhibition of etoposide poisoning activity against human recombinant DNA topoisomerase 2alpha assessed as enhancement of in relaxation of supercoiled plasmid pBR322 DNA at 100 uM after 30 mins by agarose gel electrophoresis
# MCF7 = experiment: Cytotoxicity against human MCF7 cells assessed as cell survival at 15 uM after 48 hrs by MTT assay; assay type: functional; settings: MCF7, 48 h, read-out: Activity
# Method in brief: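 MTT survival of MCF 7 breast cancer cells, with MCF 10A as normal comparator; 48 h exposure. MCF 7 in DMEM with 10% FBS; MCF 10A in DMEM/F-12 with 10% FBS plus hydrocortisone, cholera toxin, insulin, EGF and L-glutamine. Mean ± SD of three independent experiments.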
# [6] = target: T1, DNA topoisomerase 2-alpha; experiment: Inhibition of etoposide poisoning activity against human recombinant DNA topoisomerase 2alpha assessed as enhancement of in relaxation of supercoiled plasmid pBR322 DNA at 200 uM after 30 mins by agarose gel electrophoresis
# [7] = Cytotoxicity activity against african green monkey Vero assessed as cell survival at 100 uM after 48 hrs by MTT assay; assay type: cell-based; settings: chlorocebus sabaeus, Vero cells; read-out: Activity
# Method in brief: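 MTT survival of HEK 293 and Vero cells after 48 h with compound at graded concentrations. DMEM, 10% FBS, 37 °C, 5% CO2; dilutions in DMEM from 100 mM DMSO stock, added at 60–70% confluence. Mean ± SD of three independent experiments.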
# HEK293 [8] = experiment: Induction of apoptosis in human HEK293 cells assessed as increase in apoptotic nuclei at 15 uM after 48 hrs by DAPI staining-based fluorescence microscopic analysis; assay type: functional
# Method in brief: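 HEK 293 cells exposed 48 h to 0, 15, 25 or 35 μM, nuclei stained with DAPI and apoptotic nuclei counted by fluorescence imaging; three replicates.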
# HEK293 [9] = experiment: Induction of cell cycle arrest in human HEK293 cells assessed as accumulation at sub-G0 phase after 48 hrs by propidium iodide staining-based FACS analysis; assay type: functional
# [10] = target: T1, DNA topoisomerase 2-alpha; experiment: Inhibition of human topoisomerase 2 alpha-mediated relaxation of pRYG plasmid DNA at 100 uM by agarose gel electrophoresis
# Method in brief: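 250 ng supercoiled pRYG plasmid, 2–4 units hTopoIIα, 100 μM compound, ATP-containing Tris pH 8 buffer, 20 μL, 37 °C 30 min; SDS/proteinase K stop; 1% agarose in TAE without EtBr, post-stained 0.5 μg/mL EtBr; products quantified densitometrically.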
# HEK293 [11] = experiment: Anticlonogenic activity against human HEK293 cells assessed as inhibition of colony formation of cells at 20 to 100 uM after 48 hrs by crystal violet staining; assay type: functional, cell-based
# Method in brief: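 Clonogenic survival in HEK 293 and Vero cells, 48 h exposure at graded concentrations; % survival plotted; mean ± SD of three independent experiments. Cells grown in DMEM with 10% FBS and 1% antibiotic at 37 °C, 5% CO2; compound diluted from 100 mM DMSO stock into DMEM, added at 60–70% confluence.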
# HEK293 [12] = experiment: Induction of cell cycle arrest in human HEK293 cells assessed as accumulation at G2/M phase at 35 uM after 48 hrs by propidium iodide staining-based FACS analysis (reference value: 7.5 +/- 1.0%); assay type: functional
# HEK293 [13] = experiment: Induction of cell cycle arrest in human HEK293 cells assessed as accumulation at S phase at 15 uM after 48 hrs by propidium iodide staining-based FACS analysis (reference value: 16.91 +/- 1.0%); assay type: functional
# [14] = target: T1, DNA topoisomerase 2-alpha; experiment: Inhibition of human topoisomerase 2 alpha-mediated decatenation of kDNA at 100 uM by agarose gel electrophoresis
# Method in brief: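 150 ng kDNA with 2–4 units purified human topo II and 100 μM compound in DMSO, buffer 0.5 M Tris-HCl pH 8, NaCl, MgCl2, DTT, BSA with ATP (stock buffer concentrations), 20 μL, 37 °C 30 min. Stopped with SDS, proteinase K 37 °C 15 min; 1% agarose in TAE with 0.5 μg/mL EtBr; bands quantified by densitometry; etoposide 100 μM as reference.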
# HEK293 [15] = experiment: Induction of cell cycle arrest in human HEK293 cells assessed as accumulation at S phase at 25 uM after 48 hrs by propidium iodide staining-based FACS analysis (reference value: 16.91 +/- 1.0%); assay type: functional
# [16] = Anticlonogenic activity against african green monkey Vero after 48 hrs by crystal violet staining; assay type: ADME, cell-based; settings: chlorocebus sabaeus, Vero cells; read-out: LC50
# Method in brief: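 HEK 293 and Vero cells were grown in DMEM with 10% FBS and 1% penicillin/streptomycin at 37 °C in 5% CO₂. At 60–70% confluence they were exposed for 48 h to a range of concentrations, diluted in DMEM from 100 mM DMSO stocks. Colony survival is expressed as %. Values are mean ± SD of three independent experiments; LC₅₀ is the concentration killing half the cells.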
# [17] = Cytotoxicity against human MCF10A cells assessed as cell survival at 100 uM after 48 hrs by MTT assay; assay type: cell-based, MCF-10A; settings: read-out: Survival
# [18] = target: T1, DNA topoisomerase 2-alpha; experiment: Inhibition of human topoisomerase 2 alpha-mediated unwinding of supercoiled DNA assessed as DNA intercalation at 100 uM by agarose gel electrophoresis
# Method in brief: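 250 ng negatively supercoiled E. coli plasmid incubated 20 min at 37 °C with 1 μg/mL ethidium bromide (intercalator control), 100 μM etoposide or test compound; run on 1% agarose in TAE without EtBr, then post-stained with 0.5 μg/mL EtBr; mobility retardation scored.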
# [19] = target: T1, DNA topoisomerase 2-alpha; experiment: Inhibition of topoisomerase 2 alpha-mediated DNA relaxation activity in human HEK293 cells assessed as increase in supercoiled DNA at 35 uM after 3 to 4 hrs by agarose gel electrophoresis in presence of 20 to 250 mM ATP; assay type: cell-based
# T1 sequence (P11388 whole entry): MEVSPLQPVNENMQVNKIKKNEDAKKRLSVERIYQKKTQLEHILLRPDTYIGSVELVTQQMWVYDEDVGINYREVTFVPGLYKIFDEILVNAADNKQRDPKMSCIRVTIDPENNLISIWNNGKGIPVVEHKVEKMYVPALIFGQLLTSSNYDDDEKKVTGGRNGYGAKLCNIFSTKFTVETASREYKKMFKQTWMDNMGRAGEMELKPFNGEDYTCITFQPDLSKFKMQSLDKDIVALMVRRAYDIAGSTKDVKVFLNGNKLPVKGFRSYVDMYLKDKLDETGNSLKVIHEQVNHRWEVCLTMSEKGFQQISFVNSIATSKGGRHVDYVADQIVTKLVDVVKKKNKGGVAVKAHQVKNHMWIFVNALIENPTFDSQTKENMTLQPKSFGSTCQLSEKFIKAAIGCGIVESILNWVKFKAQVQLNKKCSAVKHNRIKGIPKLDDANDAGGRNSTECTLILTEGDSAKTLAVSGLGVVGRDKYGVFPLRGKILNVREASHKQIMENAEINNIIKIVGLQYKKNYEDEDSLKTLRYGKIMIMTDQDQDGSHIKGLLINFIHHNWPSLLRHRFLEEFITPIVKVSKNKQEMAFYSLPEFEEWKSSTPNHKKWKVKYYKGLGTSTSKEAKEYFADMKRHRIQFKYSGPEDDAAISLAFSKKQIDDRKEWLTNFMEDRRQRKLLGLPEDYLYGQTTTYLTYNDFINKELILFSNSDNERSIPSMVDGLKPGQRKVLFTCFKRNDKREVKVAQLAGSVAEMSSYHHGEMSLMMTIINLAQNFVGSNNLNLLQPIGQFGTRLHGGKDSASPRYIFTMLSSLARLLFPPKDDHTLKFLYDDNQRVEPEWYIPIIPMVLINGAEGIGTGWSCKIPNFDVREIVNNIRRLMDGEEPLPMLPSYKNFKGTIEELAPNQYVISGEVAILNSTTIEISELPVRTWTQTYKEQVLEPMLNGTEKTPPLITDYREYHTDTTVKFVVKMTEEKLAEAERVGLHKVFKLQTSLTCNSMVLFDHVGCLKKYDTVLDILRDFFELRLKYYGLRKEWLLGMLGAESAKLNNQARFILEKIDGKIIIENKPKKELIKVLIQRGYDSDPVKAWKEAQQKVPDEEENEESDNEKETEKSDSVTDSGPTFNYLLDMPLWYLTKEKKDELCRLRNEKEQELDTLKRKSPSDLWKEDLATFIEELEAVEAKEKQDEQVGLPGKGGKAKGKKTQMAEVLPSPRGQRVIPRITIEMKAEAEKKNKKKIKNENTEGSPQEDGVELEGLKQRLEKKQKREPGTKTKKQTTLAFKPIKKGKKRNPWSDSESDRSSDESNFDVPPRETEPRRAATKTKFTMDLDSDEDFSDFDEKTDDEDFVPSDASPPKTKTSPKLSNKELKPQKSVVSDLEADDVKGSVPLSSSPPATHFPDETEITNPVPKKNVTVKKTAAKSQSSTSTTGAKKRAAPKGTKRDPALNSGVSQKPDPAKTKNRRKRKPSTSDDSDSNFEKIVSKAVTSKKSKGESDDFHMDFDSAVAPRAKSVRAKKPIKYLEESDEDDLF
compound,measurement,setting,value
CC(C)(C)Nc1c(-c2ccc(C(=O)O)cc2)nc2ccccn12,Activity,HEK293 [1],8.93%
same,Activity,HEK293 [2],Active
same,Activity,HEK293 [3],24.61%
same,Activity,HEK293 [4],Active
same,inhibition,[5],inactive
same,viability at 15 µM,MCF7,50%
same,inhibition,[6],inactive
same,"viability at 48 h, 100 µM",[7],< 50%
same,Activity,HEK293 [8],20%
same,Activity,HEK293 [9],Dose-dependent effect
same,inhibition,[10],Active
same,inhibition,HEK293 [11],Dose-dependent effect
same,Activity,HEK293 [12],5.56%
same,Activity,HEK293 [13],13.92%
same,inhibition,[14],Active
same,Activity,HEK293 [15],14.16%
same,CC50 at 48 h,[16],98 µM
same,"viability at 48 h, 100 µM",[17],75%
same,inhibition,[18],inactive
same,inhibition,[19],inactive
